Measurements from ChEMBL document CHEMBL4316593 (Eur J Med Chem, 2019).
Calls of active or inactive are those of the source. The rule behind the calls is not given here.

Tests used:
U-87 MG [1] = test: Cell cycle arrest in human U87 cells assessed as change in CDK2 gene expression at cytotoxic IC50 measured after 48 hrs […] relative to control; format: functional, U-87MG ATCC
How it was run: (§1)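 U87 expression profiling. Cells incubated 48hrs at 37°C, 5% CO₂ with the IC₅₀ concentration, alongside a cisplatin and an untreated control, in triplicate. RNA was isolated by one common protocol and profiled. DEGs were called with DESeq2 (q < 0.05, fold change > 1.5) and expressed as fold change versus untreated.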

U-87 MG [2] = test: Induction of DNA damage in human U87 cells assessed as change in GADD45A gene expression at cytotoxic IC50 measured after 48 hrs […] relative to control; format: functional, U-87MG ATCC; how it was run: as §1
[3] = Inhibition of RTK/PI3K/AKT/mTOR signaling in human U87 cells assessed as up regulation of T-cell leukemia translocation altered gene expression at cytotoxic IC50 measured after 48 hrs relative to control; format: cell-based
U-87 MG [4] = test: Induction of apoptosis in human U87 cells assessed as change in ITPR2 gene expression at cytotoxic IC50 measured after 48 hrs […] relative to control; format: functional, U-87MG ATCC
How it was run: (§2)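 U87 cells grown in MEM with 10% FBS at 37°C, 5% CO2. Cells exposed to IC50 of test compound for 48 hrs, alongside untreated and cisplatin controls, each condition in triplicate. RNA isolated and profiled; differential expression called with DESeq2 (q-value < 0.05, fold change > 1.5), fold change versus untreated.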

U-87 MG [5] = test: Cell cycle arrest in human U87 cells assessed as change in MCM3 gene expression at cytotoxic IC50 measured after 48 hrs […] relative to control; format: functional, U-87MG ATCC; how it was run: as §1
U-87 MG [6] = test: Induction of apoptosis in human U87 cells assessed as change in ACTB gene expression at cytotoxic IC50 measured after 48 hrs […] relative to control; format: functional, U-87MG ATCC; how it was run: as §2
[7] = Inhibition of RTK/PI3K/AKT/mTOR signaling in human U87 cells assessed as down regulation of SOD2 gene expression at cytotoxic IC50 measured after 48 hrs relative to control; format: cell-based; details: U-87MG ATCC
How it was run: (§3)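 Cells were exposed for 48hrs at 37°C in humidified 5% CO₂ to the compound at its previously determined IC₅₀, with Cisplatin at its IC₅₀ and an untreated negative control alongside. Each condition was run in triplicate. RNA was isolated from all samples by the same protocol. Genes were called differentially expressed by DESeq2 at q-value < 0.05 and fold change > 1.5.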

[8] = Inhibition of RTK/PI3K/AKT/mTOR signaling in human U87 cells assessed as up regulation of proline-serine-threonine phosphatase interacting protein 2 gene expression at cytotoxic IC50 measured after 48 hrs relative to control; format: cell-based; details: U-87MG ATCC
LN-229 = test: Cell cycle arrest in human LN229 cells assessed as decrease in accumulation at G2/M-phase at cytotoxic IC50 measured after 48 hrs by propidium iodide staining based fluorescence cell imaging analysis; format: functional
How it was run: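 Cell cycle by PI staining. Cells seeded at 1×10^6 and grown overnight at 37°C, 5% CO₂, then exposed for 48hrs at their IC₅₀ concentration, with DMSO and cisplatin controls. Cells were trypsinized, washed in cold PBS and fixed in 70% ethanol at 4°C for 30 min. They were stained with PI in Triton X-100/RNase for 15 min at 37°C and imaged by fluorescence microscopy. Reported as mean ± S.E.M of triplicates.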

[9] = Inhibition of RTK/PI3K/AKT/mTOR signaling in human U87 cells assessed as up regulation of fibroblast growth factor 19 gene expression at cytotoxic IC50 measured after 48 hrs relative to control; format: cell-based
[10] = Inhibition of RTK/PI3K/AKT/mTOR signaling in human U87 cells assessed as up regulation of MYC gene expression at cytotoxic IC50 measured after 48 hrs relative to control; format: cell-based; details: U-87MG ATCC; how it was run: as §3
[11] = Inhibition of RTK/PI3K/AKT/mTOR signaling in human U87 cells assessed as up regulation of T-cell lymphoma invasion and metastasis 1 gene expression at cytotoxic IC50 measured after 48 hrs relative to control; format: cell-based
U-87 MG [12] = test: Cytotoxicity against human U87 cells assessed as reduction in cell proliferation measured after 48 hrs by trypan blue dye-based cell counting analysis
[13] = Inhibition of RTK/PI3K/AKT/mTOR signaling in human U87 cells assessed as up regulation of solute carrier family 4 member 2 gene expression at cytotoxic IC50 measured after 48 hrs relative to control; format: cell-based; details: U-87MG ATCC
[14] = Inhibition of RTK/PI3K/AKT/mTOR signaling in human U87 cells assessed as down regulation of USP47 gene expression at cytotoxic IC50 measured after 48 hrs relative to control; format: cell-based; details: U-87MG ATCC; how it was run: as §3
[15] = Inhibition of RTK/PI3K/AKT/mTOR signaling in human U87 cells assessed as down regulation of MAFF gene expression at cytotoxic IC50 measured after 48 hrs relative to control; format: cell-based; details: U-87MG ATCC; how it was run: as §3
[16] = Inhibition of RTK/PI3K/AKT/mTOR signaling in human U87 cells assessed as down regulation of COX17 gene expression at cytotoxic IC50 measured after 48 hrs relative to control; format: cell-based; details: U-87MG ATCC; how it was run: as §2
[17] = Inhibition of RTK/PI3K/AKT/mTOR signaling in human U87 cells assessed as up regulation of keratinocyte associated protein 3 gene expression at cytotoxic IC50 measured after 48 hrs relative to control; format: cell-based
[18] = Inhibition of RTK/PI3K/AKT/mTOR signaling in human U87 cells assessed as up regulation of ankyrin repeat domain 10 gene expression at cytotoxic IC50 measured after 48 hrs relative to control; format: cell-based; details: U-87MG ATCC
[19] = Inhibition of RTK/PI3K/AKT/mTOR signaling in human U87 cells assessed as down regulation of DHX30 gene expression at cytotoxic IC50 measured after 48 hrs relative to control; format: cell-based; details: U-87MG ATCC; how it was run: as §2
[20] = Inhibition of RTK/PI3K/AKT/mTOR signaling in human U87 cells assessed as up regulation of EPS8 like 2 gene expression at cytotoxic IC50 measured after 48 hrs relative to control; format: cell-based; details: U-87MG ATCC; how it was run: as §3
U-87 MG [21] = test: Cell cycle arrest in human U87 cells assessed as change in GADD45B gene expression at cytotoxic IC50 measured after 48 hrs […] relative to control; format: functional, U-87MG ATCC; how it was run: as §1
[22] = Inhibition of RTK/PI3K/AKT/mTOR signaling in human U87 cells assessed as up regulation of solute carrier family 11 member 2 gene expression at cytotoxic IC50 measured after 48 hrs relative to control; format: cell-based; details: U-87MG ATCC
[23] = Inhibition of RTK/PI3K/AKT/mTOR signaling in human U87 cells assessed as up regulation of RPL7L1 gene expression at cytotoxic IC50 measured after 48 hrs relative to control; format: cell-based; details: U-87MG ATCC; how it was run: as §3
[24] = Inhibition of RTK/PI3K/AKT/mTOR signaling in human U87 cells assessed as up regulation of CAPN1 gene expression at cytotoxic IC50 measured after 48 hrs relative to control; format: cell-based; details: U-87MG ATCC; how it was run: as §3
U-87 MG [25] = test: Induction of apoptosis in human U87 cells assessed as change in PMAIP1 gene expression at cytotoxic IC50 measured after 48 hrs […] relative to control; format: functional, U-87MG ATCC; how it was run: as §2
U-87 MG [26] = test: Cell cycle arrest in human U87 cells assessed as change in SFN gene expression at cytotoxic IC50 measured after 48 hrs […] relative to control; format: functional, U-87MG ATCC; how it was run: as §1

## CC(=O)C(=NNc1ccccc1C#N)C(C)=O
U-87 MG [1]
  fold change (FC): 1.392
U-87 MG [2]
  fold change (FC): -0.9679
[3]
  log2FC: 1.25
U-87 MG [4]
  log2FC: -3.745
U-87 MG [5]
  fold change (FC): 1.427
U-87 MG [6]
  log2FC: -1.876
[7]
  log2FC: -0.617
[8]
  log2FC: 0.785
LN-229
  Activity: Active
[9]
  log2FC: 0.722
[10]
  log2FC: 0.54
[11]
  log2FC: 0.812
U-87 MG [12]
  IC50: 107 µM
[13]
  log2FC: 1.04
[14]
  log2FC: -0.615
[15]
  log2FC: -1.1
[16]
  log2FC: -1.13
[17]
  log2FC: 1.03
[18]
  log2FC: 1.12
[19]
  log2FC: -0.431
[20]
  log2FC: 0.818
U-87 MG [21]
  fold change (FC): -2.899
[22]
  log2FC: 1.18
[23]
  log2FC: 0.536
[24]
  log2FC: 0.475
U-87 MG [25]
  log2FC: 1.102
U-87 MG [26]
  fold change (FC): 1.949
